NR2E3 ag-1 – NR2E3 agonists in two-hybrid cells, primary screen, cell-based, luminescence, CHO-S, Gal4-NCOR/VP16-NR2E3; Photoreceptor-specific nuclear receptor (Homo sapiens), Q9Y5X4; luciferase; inhibition of corepressor binding, % at 3.98 µM; hit rate 0.35% among 360,000; AID 602229, 2012;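 active = inhibition above the mean of all tested compounds plus 3 SD, cut at about 70% in these data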;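 also: 0% = DMSO with NR2E3 transfected cells and 100% = cells lacking NR2E3 construct; higher means lower luciferase signal from less NR2E3 corepressor binding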
SMARCA2 activ – SMARCA2 (BRM) function activators, primary screen, cell-based, luminescence, high throughput. activation, % at 9.1 µM. AID 652017, 2013. MG213 cells, MMTV-luciferase reporter, dexamethasone, overnight. hit rate 1% among 370,000; in the data active = activation above about 7.8%;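 also: 0% = vehicle wells and 100% = reference activator wells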
NR2E3 ag-2 – inhibitors of NR2E3-RetCOR corepressor binding, primary screen, NR2E3 agonist project, biochemical, TR-FRET, GST-NR2E3, biotin-RetCOR. Photoreceptor-specific nuclear receptor (Homo sapiens), Q9Y5X4. 1536-well. inhibition of corepressor binding, % at 4.78 µM. hit rate 0.12% among 320,000;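 active = percent inhibition above the cutoff of mean plus 3 SD of all tested compounds, set per screening campaign, cut at about 20% in these data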;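 also: 0% = DMSO wells and 100% = biotin wells as full block of FRET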
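Assay system: NR2E3–RetCOR corepressor complex. Quantity: 1.35 nM GST-NR2E3. Buffer or medium: pH 7.5 Tris-based buffer. Reagent: biotinylated RetCOR corepressor at 7 nM final. Schedule: 5 h at 4 °C. Detection: TR-FRET, emission read at 617 and 671 nm. Replicates: one well per compound, singlicate testing.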
COUP-TFII inh – NR2F2 transcriptional activity inhibitors, primary screen, cell-based, luciferase reporter, HEK293T, luminescence; COUP transcription factor 2 (Homo sapiens), P24468; HEK293T NGFI-A luciferase reporter; inhibition, % at 8.6 µM; hit rate 0.7% among 370,000;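 active = inhibition above a per-plate cutoff, mean inhibition of test wells between control levels plus 3 SD, cut at about 38% in these data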;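 also: cells cotransfected with COUP-TFII expression vector driving the NGFI-A reporter; 0% = median of COUP-TF2 test wells and 100% = reporter-only cells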
GalR3 antagonist – GalR3 antagonists in HEK293 cells, primary screen, cell-based, fluorescence readout. Galanin receptor type 3 (Homo sapiens), O60755. HEK293 GalR3-CNG cAMP membrane potential fluorescence; galR3 body fused to GalR1 C-terminus. inhibition, % at 3 µM. hit rate 0.44% among 360,000;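 active = inhibition above the screen-wide average plus 3 SD, cut at about 13% in these data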;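 also: forskolin and galanin both at EC90 stimulate the cells; cAMP rise reported by CNG channel membrane potential dye signal; 0% = forskolin plus galanin with DMSO and 100% = forskolin alone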
Target sequence (O60755 1-299 limits assumed): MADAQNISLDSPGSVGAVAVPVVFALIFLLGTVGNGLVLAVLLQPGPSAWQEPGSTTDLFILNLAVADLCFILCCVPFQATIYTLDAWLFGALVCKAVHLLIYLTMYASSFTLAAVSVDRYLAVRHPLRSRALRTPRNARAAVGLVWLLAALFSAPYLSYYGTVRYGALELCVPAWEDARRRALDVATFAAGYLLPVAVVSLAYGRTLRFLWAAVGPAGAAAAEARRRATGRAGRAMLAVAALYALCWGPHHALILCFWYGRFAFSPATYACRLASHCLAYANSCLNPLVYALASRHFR
VP16 Luc counter – Gal4-VP16 luciferase reporter inhibitors, counter-screen for COUP-TFII antagonist project, cell-based, luminescence, HEK293 | shares compounds with COUP-TFII inh | inhibition, % at 8.5 µM | hit rate 25% among 2,500 | AID 687007, 2013; in the data active = inhibition above about 13%
NR2F2 inh conf – NR2F2 transcriptional activity inhibitors, confirmation, cell-based, luciferase reporter, HEK293, triplicate; hit rate 45% among 2,500; shares compounds with COUP-TFII inh; HEK293 NGFI-A luciferase reporter, luminescence; inhibition, % at 8.5 µM;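 active = mean inhibition over three repeats above a set limit taken from the earlier primary screen, cut at about 38% in these data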;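 also: 100% = cells given the luciferase reporter alone without the COUP-TF2 vector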
* hit, by the source's call. Sampled rows, rich in hits. Any-hit rate of the full collection: about 2.2%.

`Cc1ccc(NC(=O)COC(=O)c2ccco2)cc1` gave NR2E3 ag-1 7, SMARCA2 activ 2, NR2E3 ag-2 6, COUP-TFII inh -2 and GalR3 antagonist -2.
`CCOc1cc(/C=C2\CN(C)C/C(=C\c3ccc(O)c(OCC)c3)C2=O)ccc1O` gave NR2E3 ag-1 1, SMARCA2 activ 5, NR2E3 ag-2 0, COUP-TFII inh 78*, GalR3 antagonist -7, VP16 Luc counter 57* and NR2F2 inh conf 82*.
`C[C@H]1CCCC(=O)N[C@@H](c2ccccc2)[C@@H](C)CCCC(=O)N[C@H]1c1ccccc1` gave SMARCA2 activ -3 and COUP-TFII inh -3.
CCOc1ccc(S(=O)(=O)Nc2cnc3ccccc3c2)cc1 was read as NR2E3 ag-1 99*, SMARCA2 activ -5, NR2E3 ag-2 0, COUP-TFII inh 43*, GalR3 antagonist -9, VP16 Luc counter -3 and NR2F2 inh conf 30.
CS(=O)(=O)c1cccc(C(=O)Nc2cccc(S(=O)(=O)N3CCCC3)c2)c1 was read as NR2E3 ag-1 10, SMARCA2 activ -3, COUP-TFII inh 20 and GalR3 antagonist -6.
For O=C(COc1ccc(Cl)cc1Cl)Nc1ccccn1 the results were NR2E3 ag-1 -66, SMARCA2 activ -9, NR2E3 ag-2 2, COUP-TFII inh 89*, GalR3 antagonist -5, VP16 Luc counter 64* and NR2F2 inh conf 82*.
Screening O=C(NC1CCCCC1)c1ccc(S(=O)(=O)c2ccccc2Cl)c([N+](=O)[O-])c1 returned NR2E3 ag-2 7.
`COc1ccc(S(=O)(=O)N2CCOC23CCN(S(=O)(=O)c2c(C)cc(C)cc2C)CC3)cc1` gave NR2E3 ag-1 -11, SMARCA2 activ 0, NR2E3 ag-2 -5, COUP-TFII inh -10 and GalR3 antagonist 0.
Clc1ccc(-n2c(SCc3cccc4ccccc34)nnc2-c2cccnc2)cc1 was read as SMARCA2 activ 3 and COUP-TFII inh 18.
`CCCCn1c2c(c(=N)c3c1CCC3)CCC2` gave NR2E3 ag-1 6, SMARCA2 activ -4, NR2E3 ag-2 1, COUP-TFII inh 47*, GalR3 antagonist -5, VP16 Luc counter 11 and NR2F2 inh conf 39*.
`Cc1cccc2cc(-c3ccccc3)c(-c3ccccc3)c[n+]12` gave NR2E3 ag-1 -23, SMARCA2 activ -4, NR2E3 ag-2 3, COUP-TFII inh 64*, GalR3 antagonist 2, VP16 Luc counter 2 and NR2F2 inh conf 44*.
Screening Cc1onc(-c2ccccc2)c1C(=O)NC(=S)NNC(=O)c1ccc(O)cc1O returned NR2E3 ag-1 8, SMARCA2 activ -6, NR2E3 ag-2 -1, COUP-TFII inh 50*, GalR3 antagonist -9, VP16 Luc counter 15* and NR2F2 inh conf 54*.
For COc1ccc(OC)c(S(=O)(=O)N2CCCCC2C(=O)N2CCN(CCO)CC2)c1 (stereo not drawn) the results were SMARCA2 activ -3 and COUP-TFII inh -6.
Screening N/C(=N\OC(=O)c1ccc2ccccc2c1)c1ccccn1 returned NR2E3 ag-1 -29, SMARCA2 activ -3, NR2E3 ag-2 3, COUP-TFII inh 45*, GalR3 antagonist -2, VP16 Luc counter -174 and NR2F2 inh conf -63.
For Cc1cc(Cl)c(S(=O)(=O)N2CCN(c3ccccn3)CC2)cc1OCC(=O)NC1CCCCC1 the results were NR2E3 ag-1 24, SMARCA2 activ -5, NR2E3 ag-2 2, COUP-TFII inh 43*, GalR3 antagonist 6, VP16 Luc counter 1 and NR2F2 inh conf 7.
N/C(=N\OC(=O)c1ccc(Cl)cc1Cl)c1ccccn1 was read as NR2E3 ag-1 -43, SMARCA2 activ -5, NR2E3 ag-2 -2, COUP-TFII inh 37 and GalR3 antagonist -2.
For Cc1cc(N2CCN(CCO)CC2)n2nc(C)nc2n1 the results were SMARCA2 activ 5 and COUP-TFII inh 4.
Screening CSc1ccc(CN(C)C(=O)c2cccc(S(=O)(=O)N3CCN(Cc4ccccc4)CC3)c2)cc1 returned NR2E3 ag-1 71*, SMARCA2 activ -3, NR2E3 ag-2 2, COUP-TFII inh 41*, GalR3 antagonist -2, VP16 Luc counter -5 and NR2F2 inh conf 24.
`CC(C)=CCC/C(C)=C/CN1CC(=O)N2[C@H](C[C@@]3(n4ccc5ccccc54)c4ccccc4N(S(=O)(=O)c4ccccc4)[C@@H]23)C1=O` gave SMARCA2 activ 1 and COUP-TFII inh -3.
Cc1ccc(NC(=O)C2CCCN(C(=O)c3ccc(Cl)cc3)C2)cc1S(=O)(=O)N1CCOCC1 (stereo not drawn) was read as NR2E3 ag-1 4, SMARCA2 activ -5, NR2E3 ag-2 3, COUP-TFII inh 38*, GalR3 antagonist 2, VP16 Luc counter -7 and NR2F2 inh conf 3.
Screening CCOC(=O)Cn1cc(CN2C(C(=O)OC)CN(Cc3ccc(C)cc3)CCS2(=O)=O)nn1 (stereo not drawn) returned SMARCA2 activ -2 and COUP-TFII inh -1.
Screening O=c1c2ccccc2nc(/C=C/c2cccnc2)n1CCc1ccccc1 returned NR2E3 ag-1 -19, SMARCA2 activ -6, NR2E3 ag-2 4, COUP-TFII inh 44*, GalR3 antagonist 1, VP16 Luc counter -6 and NR2F2 inh conf 4.
Screening Cc1ccc(C(=O)O/N=C(\N)c2ccccn2)c(Cl)c1 returned NR2E3 ag-1 43, SMARCA2 activ -8, NR2E3 ag-2 2, COUP-TFII inh 78*, GalR3 antagonist -9, VP16 Luc counter 20* and NR2F2 inh conf 47*.
`CC(C)(C)c1ccc(Oc2ccc(NC(=O)C3CC=CCC3C(=O)O)cc2)cc1` (stereo not drawn) gave NR2E3 ag-1 36, SMARCA2 activ -11, NR2E3 ag-2 1, COUP-TFII inh 91*, GalR3 antagonist -1, VP16 Luc counter 15* and NR2F2 inh conf -1.
Screening COC(=O)[C@H](CC(C)C)N1Cc2nnn(CC3CCCCC3)c2-c2ccccc2S1(=O)=O returned SMARCA2 activ -4 and COUP-TFII inh 1.
For COC(=O)c1cc(-c2ccc(F)c(Cl)c2)c(=O)n2c1CCC2 the results were SMARCA2 activ 2 and COUP-TFII inh 13.
